Data as given in ChEMBL document CHEMBL1126020, “Potent non-6-fluoro-substituted quinolone antibacterials: synthesis and biological activity” (1992).
In brackets after ≈: the same amount, converted by molar mass.

tested on: Staphylococcus aureus; test: In vitro antimicrobial activity against strain Staphylococcus aureus 9537; format: functional
Method in brief: (§1)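 MICs by serial 2-fold broth dilution in nutrient broth. Inoculum adjusted to 10^6 CFU/mL, with compounds tested from 0.0005 to 250 μg/mL. Plates incubated 18 h at 37 °C. MIC taken as the lowest concentration preventing visible bacterial growth.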

SMILES | MIC [µg/mL]
O=C(O)c1cn(C2CC2)c2cc(N3CCNCC3)c(F)cc2c1=O [CIPROFLOXACIN] | 0.06 (≈ 0.181 µM)
NC1CCN(c2cc(F)c3c(=O)c(C(=O)O)cn(C4CC4)c3c2)C1 (stereo not given) | 1 (≈ 3.02 µM)
NC1CCN(c2ccc3c(=O)c(C(=O)O)cn(C4CC4)c3c2F)C1 (stereo not given) | 0.03 (≈ 0.0905 µM)
NC1CCN(c2cc(F)c3c(=O)c(C(=O)O)cn(C4CC4)c3c2F)C1 (stereo not given) | 0.13 (≈ 0.372 µM)
NC1CCN(c2ccc3c(=O)c(C(=O)O)cn(C4CC4)c3c2)C1 (stereo not given) | 0.25 (≈ 0.798 µM)
NC1CCN(c2cc3c(cc2F)c(=O)c(C(=O)O)cn3C2CC2)C1 (stereo not given) | 0.03 (≈ 0.0905 µM)
NC1CCN(c2c(F)cc3c(=O)c(C(=O)O)cn(C4CC4)c3c2F)C1 (stereo not given) | 0.008 (≈ 0.0229 µM)

tested on: Klebsiella pneumoniae; test: In vitro antimicrobial activity against strain Klebsiella pneumoniae 9664; format: functional; method in brief: as §1

SMILES | MIC [µg/mL]
O=C(O)c1cn(C2CC2)c2cc(N3CCNCC3)c(F)cc2c1=O [CIPROFLOXACIN] | 0.06 (≈ 0.181 µM)
NC1CCN(c2cc(F)c3c(=O)c(C(=O)O)cn(C4CC4)c3c2)C1 (stereo not given) | 0.5 (≈ 1.51 µM)
NC1CCN(c2ccc3c(=O)c(C(=O)O)cn(C4CC4)c3c2F)C1 (stereo not given) | 0.016 (≈ 0.0483 µM)
NC1CCN(c2cc(F)c3c(=O)c(C(=O)O)cn(C4CC4)c3c2F)C1 (stereo not given) | 0.13 (≈ 0.372 µM)
NC1CCN(c2ccc3c(=O)c(C(=O)O)cn(C4CC4)c3c2)C1 (stereo not given) | 0.06 (≈ 0.191 µM)
NC1CCN(c2cc3c(cc2F)c(=O)c(C(=O)O)cn3C2CC2)C1 (stereo not given) | 0.03 (≈ 0.0905 µM)
NC1CCN(c2c(F)cc3c(=O)c(C(=O)O)cn(C4CC4)c3c2F)C1 (stereo not given) | 0.03 (≈ 0.0859 µM)

tested on: Pseudomonas aeruginosa; test: In vitro antimicrobial activity against strain Pseudomonas aeruginosa 9843; format: functional; method in brief: as §1

SMILES | MIC [µg/mL]
NC1CCN(c2cc(F)c3c(=O)c(C(=O)O)cn(C4CC4)c3c2)C1 (stereo not given) | 4 (≈ 12.1 µM)
NC1CCN(c2ccc3c(=O)c(C(=O)O)cn(C4CC4)c3c2F)C1 (stereo not given) | 0.25 (≈ 0.754 µM)
NC1CCN(c2cc(F)c3c(=O)c(C(=O)O)cn(C4CC4)c3c2F)C1 (stereo not given) | 2 (≈ 5.73 µM)
NC1CCN(c2ccc3c(=O)c(C(=O)O)cn(C4CC4)c3c2)C1 (stereo not given) | 0.5 (≈ 1.6 µM)
NC1CCN(c2cc3c(cc2F)c(=O)c(C(=O)O)cn3C2CC2)C1 (stereo not given) | 0.25 (≈ 0.754 µM)
NC1CCN(c2c(F)cc3c(=O)c(C(=O)O)cn(C4CC4)c3c2F)C1 (stereo not given) | 0.13 (≈ 0.372 µM)

tested on: Proteus mirabilis; test: In vitro antimicrobial activity against strain Proteus mirabilis 9900; format: functional; method in brief: as §1

SMILES | MIC [µg/mL]
O=C(O)c1cn(C2CC2)c2cc(N3CCNCC3)c(F)cc2c1=O [CIPROFLOXACIN] | 0.008 (≈ 0.0241 µM)
NC1CCN(c2cc(F)c3c(=O)c(C(=O)O)cn(C4CC4)c3c2)C1 (stereo not given) | 0.5 (≈ 1.51 µM)
NC1CCN(c2ccc3c(=O)c(C(=O)O)cn(C4CC4)c3c2F)C1 (stereo not given) | 0.03 (≈ 0.0905 µM)
NC1CCN(c2cc(F)c3c(=O)c(C(=O)O)cn(C4CC4)c3c2F)C1 (stereo not given) | 0.13 (≈ 0.372 µM)
NC1CCN(c2ccc3c(=O)c(C(=O)O)cn(C4CC4)c3c2)C1 (stereo not given) | 0.13 (≈ 0.415 µM)
NC1CCN(c2cc3c(cc2F)c(=O)c(C(=O)O)cn3C2CC2)C1 (stereo not given) | 0.03 (≈ 0.0905 µM)
NC1CCN(c2c(F)cc3c(=O)c(C(=O)O)cn(C4CC4)c3c2F)C1 (stereo not given) | 0.016 (≈ 0.0458 µM)

tested on: Enterococcus faecalis; test: In vitro antimicrobial activity against strain Enterococcus faecalis 9809; format: functional; method in brief: as §1

SMILES | MIC [µg/mL]
O=C(O)c1cn(C2CC2)c2cc(N3CCNCC3)c(F)cc2c1=O [CIPROFLOXACIN] | 0.5 (≈ 1.51 µM)
NC1CCN(c2cc(F)c3c(=O)c(C(=O)O)cn(C4CC4)c3c2)C1 (stereo not given) | 16 (≈ 48.3 µM)
NC1CCN(c2ccc3c(=O)c(C(=O)O)cn(C4CC4)c3c2F)C1 (stereo not given) | 0.25 (≈ 0.754 µM)
NC1CCN(c2cc(F)c3c(=O)c(C(=O)O)cn(C4CC4)c3c2F)C1 (stereo not given) | 4 (≈ 11.5 µM)
NC1CCN(c2ccc3c(=O)c(C(=O)O)cn(C4CC4)c3c2)C1 (stereo not given) | 4 (≈ 12.8 µM)
NC1CCN(c2cc3c(cc2F)c(=O)c(C(=O)O)cn3C2CC2)C1 (stereo not given) | 0.25 (≈ 0.754 µM)
NC1CCN(c2c(F)cc3c(=O)c(C(=O)O)cn(C4CC4)c3c2F)C1 (stereo not given) | 2 (≈ 5.73 µM)

tested on: Morganella morganii; test: In vitro antimicrobial activity against strain Morganella morganii 15153; format: functional; method in brief: as §1

SMILES | MIC [µg/mL]
O=C(O)c1cn(C2CC2)c2cc(N3CCNCC3)c(F)cc2c1=O [CIPROFLOXACIN] | 0.08 (≈ 0.241 µM)
NC1CCN(c2cc(F)c3c(=O)c(C(=O)O)cn(C4CC4)c3c2)C1 (stereo not given) | 0.25 (≈ 0.754 µM)
NC1CCN(c2ccc3c(=O)c(C(=O)O)cn(C4CC4)c3c2F)C1 (stereo not given) | 0.016 (≈ 0.0483 µM)
NC1CCN(c2cc(F)c3c(=O)c(C(=O)O)cn(C4CC4)c3c2F)C1 (stereo not given) | 0.06 (≈ 0.172 µM)
NC1CCN(c2ccc3c(=O)c(C(=O)O)cn(C4CC4)c3c2)C1 (stereo not given) | 0.13 (≈ 0.415 µM)
NC1CCN(c2cc3c(cc2F)c(=O)c(C(=O)O)cn3C2CC2)C1 (stereo not given) | 0.016 (≈ 0.0483 µM)
NC1CCN(c2c(F)cc3c(=O)c(C(=O)O)cn(C4CC4)c3c2F)C1 (stereo not given) | 0.016 (≈ 0.0458 µM)

tested on: Enterobacter cloacae; test: In vitro antimicrobial activity against strain Enterobacter cloacae 9656; format: functional

SMILES | MIC [µg/mL]
NC1CCN(c2cc(F)c3c(=O)c(C(=O)O)cn(C4CC4)c3c2)C1 (stereo not given) | 0.13 (≈ 0.392 µM)
NC1CCN(c2ccc3c(=O)c(C(=O)O)cn(C4CC4)c3c2F)C1 (stereo not given) | 0.03 (≈ 0.0905 µM)
NC1CCN(c2cc(F)c3c(=O)c(C(=O)O)cn(C4CC4)c3c2F)C1 (stereo not given) | 0.06 (≈ 0.172 µM)
NC1CCN(c2ccc3c(=O)c(C(=O)O)cn(C4CC4)c3c2)C1 (stereo not given) | 0.13 (≈ 0.415 µM)
NC1CCN(c2cc3c(cc2F)c(=O)c(C(=O)O)cn3C2CC2)C1 (stereo not given) | 0.004 (≈ 0.0121 µM)
NC1CCN(c2c(F)cc3c(=O)c(C(=O)O)cn(C4CC4)c3c2F)C1 (stereo not given) | 0.016 (≈ 0.0458 µM)

tested on: Streptococcus pneumoniae; test: In vitro antimicrobial activity against strain Streptococcus pneumoniae 9585; format: functional; method in brief: as §1

SMILES | MIC [µg/mL]
O=C(O)c1cn(C2CC2)c2cc(N3CCNCC3)c(F)cc2c1=O [CIPROFLOXACIN] | 0.25 (≈ 0.754 µM)
NC1CCN(c2cc(F)c3c(=O)c(C(=O)O)cn(C4CC4)c3c2)C1 (stereo not given) | 4 (≈ 12.1 µM)
NC1CCN(c2ccc3c(=O)c(C(=O)O)cn(C4CC4)c3c2F)C1 (stereo not given) | 0.5 (≈ 1.51 µM)
NC1CCN(c2cc(F)c3c(=O)c(C(=O)O)cn(C4CC4)c3c2F)C1 (stereo not given) | 4 (≈ 11.5 µM)
NC1CCN(c2ccc3c(=O)c(C(=O)O)cn(C4CC4)c3c2)C1 (stereo not given) | 2 (≈ 6.38 µM)
NC1CCN(c2cc3c(cc2F)c(=O)c(C(=O)O)cn3C2CC2)C1 (stereo not given) | 0.13 (≈ 0.392 µM)
NC1CCN(c2c(F)cc3c(=O)c(C(=O)O)cn(C4CC4)c3c2F)C1 (stereo not given) | 0.03 (≈ 0.0859 µM)

tested on: Escherichia coli; test: In vitro antimicrobial activity against strain Escherichia coli 15119; format: functional; method in brief: as §1

SMILES | MIC [µg/mL]
NC1CCN(c2cc(F)c3c(=O)c(C(=O)O)cn(C4CC4)c3c2)C1 (stereo not given) | 0.13 (≈ 0.392 µM)
NC1CCN(c2ccc3c(=O)c(C(=O)O)cn(C4CC4)c3c2F)C1 (stereo not given) | 0.008 (≈ 0.0241 µM)
NC1CCN(c2cc(F)c3c(=O)c(C(=O)O)cn(C4CC4)c3c2F)C1 (stereo not given) | 0.06 (≈ 0.172 µM)
NC1CCN(c2ccc3c(=O)c(C(=O)O)cn(C4CC4)c3c2)C1 (stereo not given) | 0.008 (≈ 0.0255 µM)
NC1CCN(c2cc3c(cc2F)c(=O)c(C(=O)O)cn3C2CC2)C1 (stereo not given) | 0.004 (≈ 0.0121 µM)
NC1CCN(c2c(F)cc3c(=O)c(C(=O)O)cn(C4CC4)c3c2F)C1 (stereo not given) | 0.008 (≈ 0.0229 µM)
